We go through 25 molecules from ChEMBL document CHEMBL4052722, “Virtual screening, synthesis and biological evaluation of DNA intercalating antiviral agents” (Bioorg Med Chem Lett, 2017).

Usually CC50 stands for the concentration giving 50% cytotoxicity.

Structures are written as SMILES. Activity calls are given as the source filed them. The calls are words filed in the database; no cut-off is given here.

The nature of data set [1]: Cytotoxicity against African green monkey CV1 cells assessed as cell viability at 0.1 to 100 uM preincubated for 4 hrs measured after 24 hrs by MTT assay relative to control. The following applies: chlorocebus aethiops, read-out: Activity. The class given is cell-based, CV-1. In outline:
(§1)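 CV-1 cells were exposed to test samples at 0.1, 10 and 100 μM. Viability was read by MTT assay.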

Data set [2] in a line: Cytotoxicity against African green monkey CV1 cells assessed as reduction in cell viability preincubated for 4 hrs measured after 24 hrs by MTT assay relative to control. The class given is cell-based, CV-1. The following applies: chlorocebus aethiops. In outline: as §1
Data set [3] relates to Vesicular stomatitis virus. The data set is described as follows: Antiviral activity against Vesicular stomatitis virus at 0.2 to 620 uM after 24 hrs post infection relative to control. The class given is functional.
For a further data set, the species on record is Bos taurus. The data set can be described thus: Displacement of ethidium bromide from calf thymus DNA by fluorescence binding assay.
Data set [4] can be described thus: Cytotoxicity against African green monkey CV1 cells assessed as viable cells at 30 uM after 110 hrs by real-time cells analysis relative to control. It counts as cell-based, CV-1. The settings on record: chlorocebus aethiops, read-out: Activity. In outline:
(§2)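 CV-1 cell viability was monitored in real time on an xCelligence Real-Time Cell Analyzer. This ran in parallel with the plaque-forming assay, in which cells were pre-incubated with the compounds for 4 h before infection.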

A short description of data set [5]: Cytotoxicity against African green monkey CV1 cells assessed as viable cells at 1 uM after 110 hrs by real-time cell analysis relative to control. The following applies: chlorocebus aethiops, read-out: Activity. It counts as cell-based, CV-1. In outline:
as §2

For another data set, the system named is L929. The data set is described as follows: Induction of IFN-alpha activity in mouse L929 cells infected with Encephalomyocarditis virus at 10 uM preincubated with cells for overnight followed by viral infection by optical microscopic analysis. It counts as functional, cell-based.
A short description of data set [6]: Cytotoxicity against African green monkey CV1 cells assessed as viable cells at 10 uM after 110 hrs by real-time cell analysis relative to control. It counts as cell-based, CV-1. The settings on record: chlorocebus aethiops, read-out: Activity. In outline: as §2
Data set [7] is described as follows: Selectivity index, ratio of CC50 for African green monkey CV1 cells to IC50 for Vaccinia virus LIVP harboring GFP infected in African green monkey CV1 cells. The following applies: read-out: Ratio CC50/IC50. The class given is toxicity.
A short description of data set [8]: Cytotoxicity against African green monkey CV1 cells assessed as viable cells at 50 uM after 110 hrs by real-time cell analysis relative to control. The following applies: chlorocebus aethiops, read-out: Activity. The class given is cell-based, CV-1. Summed up: as §2
A short description of data set [9]: Cytotoxicity against African green monkey CV1 cells assessed as viable cells at 5 uM after 110 hrs by real-time cell analysis relative to control. It counts as cell-based, CV-1. The following applies: chlorocebus aethiops, read-out: Activity. Summed up:
as §2

On to `O=C(Cn1c2ccccc2c2nc3ccccc3nc21)NCCN1CCOCC1`, for which the viability at 24 h, up to 100 µM in data set [1] stood at 109%. Further, the CC50 at 24 h in data set [2] was more than 100 µM. Besides, in [3], the Activity was 50%. In the data set filed under Bos taurus, this molecule registered a log Ka of 5.13.

With `CN1CCN(CCn2c3ccccc3c3nc4ccccc4nc32)CC1`, in [1], the viability at 24 h, up to 100 µM is 82%. For the same molecule, the CC50 at 24 h in data set [2] came to 50 µM. For the same molecule, in [3], the Activity amounted to 85%. This molecule returned a log Ka in the data set listed under Bos taurus of 5.87.

For the molecule `CN(C)CCNCCn1c2ccccc2c2nc3ccccc3nc21`, the viability at 24 h, up to 100 µM in data set [1] stood at 99%. Also, the CC50 at 24 h in data set [2] is more than 100 µM. Further, the Activity in data set [3] is listed as 42%. The same molecule yielded a log Ka in the data set filed under Bos taurus of 6.83.

For `c1ccc2nc3c(nc2c1)c1ccccc1n3CCNCCCN1CCOCC1`, the viability at 24 h, up to 100 µM in data set [1] came out at 79%. The CC50 at 24 h in [2] lay in the range of 50 to 81 µM. Further, the viability at 110 h, 30 µM in [4] is 75%. The Activity in data set [3] is 52%. Further, in data set [5], the viability at 110 h, 1 µM stood at 107%. Besides, the outcome with L929 was inactive. The viability at 110 h, 10 µM in [6] is 110%. The selectivity ratio in data set [7] worked out at 4. Moreover, the log Ka in the data set listed under Bos taurus was 6.72.

Turning to `COc1ccc2c(c1)c1nc3ccccc3nc1n2CCN1CCCCC1`, the viability at 110 h, 50 µM in [8] came to 75.6%. In addition, in data set [1], the viability at 24 h, up to 100 µM stood at 79%. Further, the 50% cytotoxic concentration (CC50) at 24 h in data set [2] is 100 to 170 µM. The viability at 110 h, 1 µM in [5] is 108%. Besides, the result in the data set with L929 was inactive. The viability at 110 h, 10 µM in data set [6] is 96.9%. In addition, the selectivity ratio in data set [7] turned out to be 34.

`CCCCN(C)CCn1c2ccccc2c2nc3ccccc3nc21`: in data set [1], the viability at 24 h, up to 100 µM is 92%. The CC50 at 24 h in data set [2] is more than 100 µM. Further, the Activity in [3] came to 75%. Further, the log Ka in the data set filed under Bos taurus was 5.93.

As for `CN(C)CCCOC(=O)Cn1c2ccccc2c2nc3ccccc3nc21`, the viability at 24 h, up to 100 µM in [1] was determined as 87%. In data set [2], the cytotoxic concentration (CC50) at 24 h was found to be 100 µM. In [3], this molecule displayed an Activity of 100%. The log Ka in the data set listed under Bos taurus is 5.28.

Regarding `c1ccc2nc3c(nc2c1)c1ccccc1n3CCNCCN1CCCCC1`, the viability at 24 h, up to 100 µM in data set [1] was found to be 113%. Moreover, the half-maximal cytotoxic concentration (CC50) at 24 h in data set [2] was more than 100 µM. The Activity in [3] is reported as 52%. In addition, the log Ka in the data set listed under Bos taurus is 6.85.

As to `CN(C)CCn1c2ccccc2c2nc3ccccc3nc21`, the viability at 24 h, up to 100 µM in [1] turned out to be 62%. The CC50 at 24 h in [2] is 10 µM. In addition, the Activity in data set [3] was 75%. The log Ka in the data set listed under Bos taurus was found to be 5.93.

For `CCN(CC)CCNC(=O)Cn1c2ccccc2c2nc3ccccc3nc21`, in data set [1], the viability at 24 h, up to 100 µM is 100%. The CC50 at 24 h in data set [2] was more than 100 µM. In [3], this molecule had an Activity of 75%. The molecule also showed a log Ka in the data set listed under Bos taurus of 5.03.

For the molecule `CN(C)CCOC(=O)CCCn1c2ccccc2c2nc3ccccc3nc21`, the viability at 24 h, up to 100 µM in [1] is 94%. Also, in data set [2], the CC50 at 24 h stood at 100 µM. Moreover, the Activity in [3] is 75%. Moreover, the log Ka in the data set listed under Bos taurus worked out at 5.56.

Consider `O=C(Cn1c2ccccc2c2nc3ccccc3nc21)NCCCN1CCOCC1`, for which, in data set [1], the viability at 24 h, up to 100 µM is 102%. In addition, the half-maximal cytotoxic concentration (CC50) at 24 h in [2] is more than 100 µM. Further, the Activity in data set [3] is 60%. Further, the log Ka in the data set filed under Bos taurus is 5.32.

Turning to `O=C(CCCn1c2ccccc2c2nc3ccccc3nc21)NCCN1CCCCC1`, in [1], the viability at 24 h, up to 100 µM was 93%. In addition, the CC50 at 24 h in data set [2] was found to be 100 µM. Also, the log Ka in the data set listed under Bos taurus was 4.98.

For `CN(C)CCCNC(=O)Cn1c2ccccc2c2nc3ccccc3nc21`, the viability at 110 h, 50 µM in data set [8] is 90%. Besides, the viability at 24 h, up to 100 µM in data set [1] is 84%. Further, the CC50 at 24 h in [2] was 100 to 500 µM. The molecule also had an Activity in data set [3] of 50%. For the same molecule, the viability at 110 h, 1 µM in [5] came out at 104%. For the same molecule, the outcome with L929 was inactive. Also, the viability at 110 h, 10 µM in data set [6] was 131%. For the same molecule, the selectivity ratio in data set [7] came to 50. Moreover, the log Ka in the data set filed under Bos taurus came out at 5.2.

For the molecule `CN(C)CCCNCCn1c2ccccc2c2nc3ccccc3nc21`, in [1], the viability at 24 h, up to 100 µM stood at 88%. For the same molecule, the CC50 at 24 h in data set [2] lay in the range of 50 to 92 µM. In addition, the viability at 110 h, 30 µM in data set [4] turned out to be 75%. Besides, the Activity in data set [3] is recorded as 69%. The viability at 110 h, 1 µM in [5] worked out at 114%. Moreover, in the data set on L929, the outcome was inactive. Moreover, the viability at 110 h, 10 µM in data set [6] amounted to 110%. For the same molecule, the selectivity ratio in [7] amounted to 4. In addition, the log Ka in the data set listed under Bos taurus came to 6.76.

In the case of `O=C(CN1CCCC1)NN1C(=O)c2cccc3cccc(c23)C1=O`, the viability at 24 h, up to 100 µM in [1] came to 99%. For the same molecule, in [2], the 50% cytotoxic concentration (CC50) at 24 h is more than 100 µM. The log Ka in the data set listed under Bos taurus was found to be 5.41.

`CCN(CC)CCNCCn1c2ccccc2c2nc3ccccc3nc21`: the viability at 24 h, up to 100 µM in data set [1] stood at 99%. Besides, the CC50 at 24 h in [2] was more than 100 µM. In [3], this molecule showed an Activity of 73%. The log Ka in the data set filed under Bos taurus was 6.82.

On to `O=C(CN1CCCCCC1)NN1C(=O)c2cccc3cccc(c23)C1=O`, for which, in data set [1], the viability at 24 h, up to 100 µM turned out to be 97%. In addition, the CC50 at 24 h in data set [2] is more than 100 µM. Moreover, the log Ka in the data set filed under Bos taurus is 5.53.

Take `O=C(Cn1c2ccccc2c2nc3ccccc3nc21)OCCN1CCCCC1`: the viability at 24 h, up to 100 µM in data set [1] came to 102%. For the same molecule, the CC50 at 24 h in data set [2] was more than 100 µM. In addition, the Activity in data set [3] is 50%. The molecule further registered a log Ka in the data set listed under Bos taurus of 5.39.

Consider `O=C(CCCn1c2ccccc2c2nc3ccccc3nc21)NCCCN1CCOCC1`, for which the viability at 24 h, up to 100 µM in data set [1] was determined as 85%. For the same molecule, in [2], the CC50 at 24 h is more than 100 µM. Also, the log Ka in the data set filed under Bos taurus worked out at 5.11.

With `O=C(CCCn1c2ccccc2c2nc3ccccc3nc21)OCCN1CCOCC1`, the viability at 24 h, up to 100 µM in data set [1] stood at 102%. Moreover, in data set [2], the CC50 at 24 h was more than 100 µM. The same molecule yielded an Activity in [3] of 80%. This molecule came in with a log Ka in the data set listed under Bos taurus of 5.7.

Regarding `CN(C)CCNC(=O)Cn1c2ccccc2c2nc3ccccc3nc21`, the viability at 24 h, up to 100 µM in data set [1] worked out at 94%. The CC50 at 24 h in data set [2] was more than 100 µM. The Activity in data set [3] worked out at 82%. This molecule also registered a log Ka in the data set filed under Bos taurus of 5.38.

Take `CCN(CC)CCCNCCn1c2ccccc2c2nc3ccccc3nc21`: the viability at 110 h, 50 µM in data set [8] worked out at 17.2%. Besides, the viability at 24 h, up to 100 µM in [1] was found to be 74%. Further, the CC50 at 24 h in data set [2] is 30 to 50 µM. Moreover, the Activity in data set [3] was determined as 53%. Moreover, the viability at 110 h, 1 µM in data set [5] amounted to 97.1%. Besides, the viability at 110 h, 10 µM in [6] is 125%. The same molecule yielded a log Ka in the data set filed under Bos taurus of 6.87. Further, in data set [9], the viability at 110 h, 5 µM turned out to be 125%.

For `CCN(CC)CCCC(C)N1C(=O)c2cccc3cccc(c23)C1=O` (configuration not stated), the viability at 24 h, up to 100 µM in data set [1] is 86%. Besides, the CC50 at 24 h in data set [2] was 50 µM. The molecule also gave a log Ka in the data set filed under Bos taurus of 5.5.

In the case of `CCN(CC)CCCNC(=O)Cn1c2ccccc2c2nc3ccccc3nc21`, the viability at 24 h, up to 100 µM in data set [1] was 88%. Moreover, the CC50 at 24 h in data set [2] turned out to be 100 µM. Further, in data set [3], the Activity stood at 85%. The molecule further registered a log Ka in the data set listed under Bos taurus of 4.93.
